Source: the RNAGym collection of RNA variant scans (doi:10.1038/s41586-018-0170-7)

B1: tRNA (parent)
chain: GUUCCGUUGGCGUAAUGGUAACGCGUCUCCCUCCUAAGGAGAAGACUGCGGGUUCGAGUCCCGUACGGAACG

Variants of: B1
Assay: yeast fitness, log relative to wild type (ln ratio); higher = fitter; tRNA-Arg(CCU), competitive growth, 37 C, 1 M NaCl
How it was run: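 For each genotype, fitness is defined as the natural log of its generation number over the wild type's. The tRNA-Arg(CCU) variant library was on a HIS3 centromeric plasmid in BY4742 with the chromosomal gene removed, and pools were first grown 4 generations in SC-HIS at 30 °C and then ~6.5 generations (~26.5 h) in SC-HIS 1M NaCl at 37 °C. Generations were calculated from OD-scaled log2 output/input frequency, weighted by inverse variance across replicates, using counts from 125 bp paired-end Illumina sequencing.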

Row | Variant | yeast fitness (ln)
1 | G1A U2G G6A C46U C71U | -0.247
2 | U2G C27U A43C C66A A70U C71U | -0.319
3 | U2G A70U | -0.00577
4 | G1A G6U C27U A43C C66U A70G C71U | -0.415
5 | U2C G6U A43C C66U | -0.161
6 | G6U C27U C46U C66A A69G C71U | -0.507
7 | G1A U2G G6U A43C A70U C71U | -0.41
8 | C27U C66A A69G A70G | -0.25
9 | C66U | -0.017
10 | U2C A43C C46U C66A A69G A70U C71U | -0.374
11 | G6A C27U A43C C66U A69G C71U | -0.368
12 | U2C G6U A43C C46U C71U | -0.125
13 | G1A C27U C66A A70G | -0.212
14 | G1A U2G C46U C66A A69G A70G C71U | -0.173
15 | G1A G6A A43C C46U A69G A70G | -0.251
16 | G1A U2G G6U C27U C46U C66A A69G A70U C71U | -0.513
17 | G1A C46U A70G | -0.226
18 | G1A U2G G6A C27U C66U A69G A70U C71U | -0.479
19 | G1A G6U C66A A69G A70U C71U | -0.432
20 | G1A U2G C27U A43C C46U A69G | -0.212
21 | G1A G6U A43C C46U C66A A69G A70U C71U | -0.301

Row | Variant | yeast fitness (ln)
22 | G6A C27U C46U C66A A70G C71U | -0.252
23 | U2C C27U C46U C71U | -0.268
24 | G1A U2C G6A C46U C66U A69G A70U | -0.0207
25 | C66U A70G C71U | -0.0554
26 | G6A A43C C46U C66U A69G A70G | -0.233
27 | G6A A43C C46U C66U A69G A70U | -0.159
28 | G1A C27U C46U A69G A70G | -0.166
29 | U2G C27U C46U C66U | -0.0703
30 | G1A G6A A43C A70G | -0.12
31 | C46U | 0.0114
32 | U2C G6A C27U C46U C66U C71U | -0.119
33 | U2G G6U C46U C66U C71U | -0.2
34 | C27U C66A C71U | -0.117
35 | U2G C27U C46U C66A A70G C71U | -0.228
36 | U2G C46U A69G C71U | -0.0879
37 | G6A C66U A69G A70G C71U | -0.41
38 | U2C G6A C27U A43C A70U | -0.108
39 | C66A A69G A70G | -0.0347
40 | C27U A43C C46U C66A A69G A70G C71U | -0.122
41 | G1A U2G G6A C46U C66U A69G C71U | -0.253
42 | C46U C66A A69G A70G | -0.0653

Row | Variant | yeast fitness (ln)
43 | U2C G6U A43C C46U C66U A70G C71U | -0.352
44 | G1A U2C G6U C27U A43C C46U A70U C71U | -0.177
45 | U2G G6A C27U A69G A70U | -0.151
46 | U2C G6A C46U A69G C71U | -0.107
47 | U2G C27U C46U A69G | -0.0724
48 | G1A U2G G6U C27U A43C C46U C66U | -0.434
49 | U2C G6U A69G A70U C71U | -0.231
50 | C27U A70U C71U | -0.149
51 | G1A A43C C46U C66A A69G A70U | -0.113
52 | G1A U2C C66U A70G | -0.297
53 | U2C C27U A43C C46U C66A A69G A70U C71U | -0.472
54 | G1A U2C G6U C66A A70U | -0.234
55 | A43C C46U C66U A69G C71U | -0.273
56 | C27U A70U | -0.042
57 | U2C G6A C27U C66U A70G C71U | -0.0401
58 | G1A U2G G6U A43C C46U C66A | -0.364
59 | U2G G6U C27U C46U | -0.1
60 | U2C A69G A70G C71U | -0.0131
61 | G6U C27U A43C C46U C66A C71U | -0.299
62 | U2C G6U A43C C46U C66U | -0.158
63 | G6A C27U C46U C66A | -0.126

Row | Variant | yeast fitness (ln)
64 | G1A C27U A43C C66U A70U | -0.201
65 | G1A G6A A43C C71U | -0.257
66 | U2C G6A C27U C46U C66U A70U | -0.112
67 | U2C G6U A43C A70U C71U | -0.198
68 | C27U | -0.0106
69 | U2G A43C C46U C66A A70G C71U | -0.165
70 | U2G G6A C27U A43C C46U C66A A69G A70G C71U | -0.252
71 | U2G G6U A43C A69G A70U | -0.227
72 | G1A U2G A43C C46U A69G C71U | -0.18
73 | G1A U2C G6A A43C C46U C66U A69G A70G | -0.232
74 | G1A U2C G6U C46U C66U A69G A70U C71U | -0.317
75 | U2C C27U C66U A69G A70G C71U | -0.529
76 | U2C G6A C27U A43C C46U A69G A70G C71U | -0.13
77 | G6U A43C C46U C66U | -0.258
78 | G1A U2G G6U A43C C66U A69G A70U C71U | -0.4
79 | G1A U2C C27U C46U C71U | -0.147
80 | G6A C27U C66U A69G C71U | -0.594
81 | U2G C66U A70U | -0.00968
82 | G1A U2G G6U A43C A69G A70G | -0.277
83 | G1A U2G G6U C27U A43C C46U A69G A70U C71U | -0.41
84 | G1A U2G C27U A43C C66U A70G C71U | -0.383
